Laboratory results as given in ChEMBL document CHEMBL1138652, “Chlorothiophenecarboxamides as P1 surrogates of inhibitors of blood coagulation factor Xa” (Bioorg Med Chem Lett, 2004).
≈ marks a conversion by molar mass, not a printed value.

Legend:
Coagulation factor X = Coagulation factor X (Homo sapiens, UniProt P00742); test: Inhibitory concentration against human serine protease factor Xa
How it was run: (§1)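 Human factor Xa, thrombin and trypsin were each monitored in vitro with a protease-specific chromogenic substrate. Inhibition was calculated from the ratio of optical density in drug-containing versus vehicle-containing assays.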

Prothrombin = Prothrombin (Homo sapiens, UniProt P00734); test: Inhibitory concentration against human thrombin activity; how it was run: as §1
Trypsin = Trypsin (Homo sapiens, UniProt P07477+P07478+P35030); test: Inhibitory concentration against human trypsin activity; format: protein assay; how it was run: as §1
[1] = Maximum absorbable dose of compound after administration at dose of 10 mg/kg was determined; format: ADME, organism-based; parameters: dose 10 mg/kg; conditions: human
[2] = Solubility was determined; format: ADME; conditions: human
How it was run: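 Shake-flask solubility was measured in phosphate buffer at pH 7 and 37 °C.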

[3] = Bioavailability of compound after peroral administration at dose of 0.5 mg/kg in female dogs was determined; format: ADME, organism-based, Canis lupus familiaris; conditions: dog, in vivo, po, read-out: Bioavailabiility
How it was run: (§2)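 Pharmacokinetics were studied in male Wistar rats (N = 3), female Beagle dogs (N = 2) and female Cynomolgus monkeys (N = 2). Each animal received single intravenous and oral doses. Plasma concentration–time data gave Cmax, tmax, AUC, t1/2, CL, Vss and oral bioavailability.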

[4] = Area under curve concentration of compound after intravenous administration at dose of 0.15 mg/kg in female dogs was determined; conditions: dog, in vivo
[5] = Clearance of compound after intravenous administration at dose of 0.2 mg/kg in female monkeys was determined; format: ADME, organism-based; parameters: dose 0.2 mg/kg, route intravenous; conditions: cercopithecidae, in vivo; how it was run: as §2
[6] = Clearance of compound after intravenous administration at dose of 0.15 mg/kg in female dogs was determined; conditions: dog, in vivo
[7] = Half life of compound after intravenous administration at dose of 0.2 mg/kg in female monkeys was determined; format: ADME, organism-based; parameters: dose 0.2 mg/kg, route intravenous; conditions: cercopithecidae, in vivo; how it was run: as §2
[8] = Half life of compound after intravenous administration at dose of 0.2 mg/kg in male wistar rats was determined; format: ADME, organism-based; parameters: dose 0.2 mg/kg, route intravenous; conditions: rat, in vivo; how it was run: as §2
[9] = Half life of compound after intravenous administration at dose of 0.15 mg/kg in female dogs was determined; conditions: dog, in vivo
[10] = Area under curve concentration of compound at 6 hr after peroral administration at dose of 0.5 mg/kg in female dogs was determined; format: ADME, organism-based, Canis lupus familiaris; parameters: time < 6 hr, dose 0.5 mg/kg, route oral; conditions: dog, in vivo, po; how it was run: as §2
[11] = Maximum time taken for concentration of compound in plasma after peroral administration at dose of 0.5 mg/kg in female dogs was determined; format: ADME, organism-based, Canis lupus familiaris; parameters: dose 0.5 mg/kg, route oral; conditions: dog, po; how it was run: as §2
[12] = Steady state volume of distribution of compound after intravenous administration at dose of […] was determined; format: ADME, organism-based, Canis lupus familiaris; parameters: route intravenous; conditions: dog, in vivo, read-out: Vss; how it was run: as §2
[13] = Steady state volume of distribution of compound after intravenous administration at dose of 0.2 mg/kg in female monkeys was determined; format: ADME, organism-based; parameters: dose 0.2 mg/kg, route intravenous; conditions: cercopithecidae, in vivo, read-out: Vss; how it was run: as §2
[14] = Steady state volume of distribution of compound after intravenous administration at dose of 0.2 mg/kg in male wistar rats was determined; format: ADME, organism-based; parameters: dose 0.2 mg/kg, route intravenous; conditions: rat, in vivo, read-out: Vss; how it was run: as §2
[15] = Bioavailability of compound after peroral administration at dose of 0.5 mg/kg in female monkeys was determined; format: ADME, organism-based; conditions: cercopithecidae, in vivo, po, read-out: Bioavailabiility; how it was run: as §2
[16] = Area under curve concentration of compound at 6 hr after peroral administration at dose of 0.5 mg/kg in male wistar rats was determined; format: ADME, organism-based; parameters: time < 6 hr, dose 0.5 mg/kg, route oral; conditions: rat, in vivo, po; how it was run: as §2
[17] = Area under curve concentration of compound at 6 hr after peroral administration at dose of 0.5 mg/kg in female monkeys was determined; format: ADME, organism-based; parameters: time < 6 hr, dose 0.5 mg/kg, route oral; conditions: cercopithecidae, in vivo, po; how it was run: as §2
[18] = Clearance of compound after intravenous administration at dose of 0.2 mg/kg in male wistar rats was determined; format: ADME, organism-based; parameters: dose 0.2 mg/kg, route intravenous; conditions: rat, in vivo; how it was run: as §2
[19] = Area under curve concentration of compound after intravenous administration at dose of 0.2 mg/kg in male wistar rats was determined; format: ADME, organism-based; parameters: dose 0.2 mg/kg, route intravenous; conditions: rat, in vivo; how it was run: as §2
[20] = Maximum time taken for concentration of compound in plasma after peroral administration at dose of 0.5 mg/kg in male wistar rats was determined; format: ADME, organism-based; parameters: dose 0.5 mg/kg, route oral; conditions: rat, po; how it was run: as §2
[21] = Area under curve concentration of compound after intravenous administration at dose of 0.2 mg/kg in female monkeys was determined; format: ADME, organism-based; parameters: dose 0.2 mg/kg, route intravenous; conditions: cercopithecidae, in vivo; how it was run: as §2
[22] = Maximum time taken for concentration of compound in plasma after peroral administration at dose of 0.5 mg/kg in female monkeys was determined; format: ADME, organism-based; parameters: dose 0.5 mg/kg, route oral; conditions: cercopithecidae, po; how it was run: as §2
[23] = Maximum plasma concentration after peroral administration of compound at dose of 0.5 mg/kg in female dogs was determined; format: ADME, organism-based, Canis lupus familiaris; parameters: dose 0.5 mg/kg, route oral; conditions: dog, po; how it was run: as §2
[24] = Maximum plasma concentration after peroral administration of compound at dose of 0.5 mg/kg in male wistar rats was determined; format: ADME, organism-based; parameters: dose 0.5 mg/kg, route oral; conditions: rat, po; how it was run: as §2
[25] = Bioavailability of compound after peroral administration at dose of 0.5 mg/kg in male wistar rats was determined; format: ADME, organism-based; conditions: rat, in vivo, po, read-out: Bioavailabiility; how it was run: as §2
[26] = Maximum plasma concentration after peroral administration of compound at dose of 0.5 mg/kg in female monkeys was determined; format: ADME, organism-based; parameters: dose 0.5 mg/kg, route oral; conditions: cercopithecidae, po; how it was run: as §2

Sequence of Coagulation factor X (P00742 41-179 limits assumed): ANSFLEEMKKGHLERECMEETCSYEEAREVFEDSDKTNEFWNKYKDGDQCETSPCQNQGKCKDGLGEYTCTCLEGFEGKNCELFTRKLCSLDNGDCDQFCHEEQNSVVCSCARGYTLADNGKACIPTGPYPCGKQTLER
Sequence of Coagulation factor X (P00742 235-488 limits assumed): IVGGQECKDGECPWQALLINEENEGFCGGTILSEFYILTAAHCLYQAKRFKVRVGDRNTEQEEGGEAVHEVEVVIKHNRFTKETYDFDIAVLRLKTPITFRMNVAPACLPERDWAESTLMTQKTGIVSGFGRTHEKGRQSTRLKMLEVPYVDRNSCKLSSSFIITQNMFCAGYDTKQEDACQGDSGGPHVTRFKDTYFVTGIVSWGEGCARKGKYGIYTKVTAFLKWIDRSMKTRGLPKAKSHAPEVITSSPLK

COC[C@@H](NC(=O)c1ccc(Cl)s1)C(=O)Nc1ccc(N2CCOCC2=O)c(F)c1
IC50 (Coagulation factor X): 0.022 µM
IC50 (Prothrombin): > 10 µM
IC50 (Trypsin): > 10 µM

Cc1cc(NC(=O)[C@@H](CO)NC(=O)c2ccc(Cl)s2)ccc1N1CCOCC1=O
IC50 (Coagulation factor X): 0.029 µM
IC50 (Prothrombin): > 10 µM
IC50 (Trypsin): > 10 µM
MAD [1]: 11 mg/kg
solubility [2]: 520 µg/mL (≈ 1190 µM)

CCC[C@@H](NC(=O)Nc1ccc(Cl)cc1)C(=O)Nc1ccc(N2CCOCC2=O)cc1
IC50 (Prothrombin): > 10 µM
IC50 (Trypsin): > 10 µM

Cc1cc(NC(=O)[C@@H](CC(C)C)NC(=O)c2ccc(Cl)s2)ccc1N1CCOCC1=O
IC50 (Coagulation factor X): 0.0072 µM
IC50 (Prothrombin): > 10 µM
IC50 (Trypsin): > 10 µM
MAD [1]: 0.6 mg/kg
solubility [2]: 29 µg/mL (≈ 62.5 µM)

C[C@@H](NC(=O)c1ccc(Cl)s1)C(=O)Nc1ccc(N2CCOCC2=O)cc1
IC50 (Coagulation factor X): 0.059 µM
IC50 (Prothrombin): > 10 µM
IC50 (Trypsin): > 10 µM

CC[C@@H](NC(=O)c1ccc(Cl)s1)C(=O)Nc1ccc(N2CCOCC2=O)cc1
IC50 (Coagulation factor X): 0.02 µM
IC50 (Prothrombin): > 10 µM
IC50 (Trypsin): > 10 µM

O=C(N[C@H](C(=O)Nc1ccc(N2CCOCC2=O)cc1)c1ccccc1)c1ccc(Cl)s1
IC50 (Coagulation factor X): 0.026 µM
IC50 (Prothrombin): > 10 µM
IC50 (Trypsin): > 10 µM

COCCOC[C@@H](NC(=O)c1ccc(Cl)s1)C(=O)Nc1ccc(N2CCOCC2=O)c(C)c1
IC50 (Coagulation factor X): 0.011 µM
MAD [1]: 22 mg/kg
solubility [2]: 1050 µg/mL (≈ 2130 µM)

CC(C)C[C@@H](NC(=O)c1ccc(Cl)s1)C(=O)Nc1ccc(-n2ccccc2=O)cc1
IC50 (Coagulation factor X): 0.016 µM
IC50 (Prothrombin): > 10 µM
IC50 (Trypsin): > 10 µM

Cc1cc(NC(=O)[C@@H](C)NC(=O)c2ccc(Cl)s2)ccc1N1CCOCC1=O
IC50 (Coagulation factor X): 0.015 µM
IC50 (Prothrombin): > 10 µM
IC50 (Trypsin): > 10 µM
MAD [1]: 2.8 mg/kg
solubility [2]: 134 µg/mL (≈ 318 µM)

O=C(CCc1ccc2nc(-c3ccc(Cl)s3)[nH]c2c1)Nc1ccc(N2CCOCC2=O)cc1F
IC50 (Prothrombin): > 10 µM

CC(C)C[C@@H](NC(=O)c1ccc(Cl)s1)C(=O)Nc1ccc(N2CCOCC2=O)cc1
IC50 (Coagulation factor X): 0.015 µM
IC50 (Prothrombin): > 10 µM
IC50 (Trypsin): > 10 µM

CC(C)C[C@@H](NC(=O)c1ccc(Cl)s1)C(=O)Nc1ccc(-n2ccncc2=O)cc1
IC50 (Coagulation factor X): 0.039 µM
IC50 (Prothrombin): > 10 µM
IC50 (Trypsin): > 10 µM

CCC[C@@H](NC(=O)c1ccc(Cl)s1)C(=O)Nc1ccc(N2CCOCC2=O)c(C)c1
IC50 (Coagulation factor X): 0.0095 µM
IC50 (Prothrombin): > 10 µM
IC50 (Trypsin): > 10 µM

CCOC[C@@H](NC(=O)c1ccc(Cl)s1)C(=O)Nc1ccc(N2CCOCC2=O)c(C)c1
IC50 (Coagulation factor X): 0.01 µM
IC50 (Prothrombin): > 10 µM
IC50 (Trypsin): > 10 µM

CC[C@@H](NC(=O)c1ccc(Cl)s1)C(=O)Nc1ccc(N2CCOCC2=O)c(C)c1
IC50 (Coagulation factor X): 0.011 µM
IC50 (Prothrombin): > 10 µM
IC50 (Trypsin): > 10 µM
MAD [1]: 6.5 mg/kg
solubility [2]: 41 µg/mL (≈ 94.1 µM)

COC[C@@H](NC(=O)c1ccc(Cl)s1)C(=O)Nc1ccc(N2CCOCC2=O)c(C)c1
bioavailability [3]: ~60%
AUC [4]: 117 ng·h/mL
IC50 (Prothrombin): > 10 µM
clearance [5]: 4.17 mL/min/kg
clearance [6]: 21.7 mL/min/kg
half-life [7]: 138 min
half-life [8]: 66 min
half-life [9]: 34.2 min
AUC [10]: 211 ng·h/mL
Tmax [11]: 30 min
IC50 (Trypsin): > 10 µM
Vd [12]: 0.86 L/kg
Vd [13]: 0.81 L/kg
Vd [14]: 1.6 L/kg
MAD [1]: 11 mg/kg
bioavailability [15]: ~80%
AUC [16]: 271 ng·h/mL
AUC [17]: 1100 ng·h/mL
clearance [18]: 15.7 mL/min/kg
AUC [19]: 212 ng·h/mL
Tmax [20]: 150 min
solubility [2]: 510 µg/mL (≈ 1130 µM)
AUC [21]: 803 ng·h/mL
Tmax [22]: 30 min
Cmax [23]: 161 ng/mL
Cmax [24]: 92 ng/mL
bioavailability [25]: ~60%
Cmax [26]: 270 ng/mL

CCCOC[C@@H](NC(=O)c1ccc(Cl)s1)C(=O)Nc1ccc(N2CCOCC2=O)c(C)c1
IC50 (Coagulation factor X): 0.012 µM
IC50 (Prothrombin): > 10 µM
IC50 (Trypsin): > 10 µM
MAD [1]: 1.9 mg/kg
solubility [2]: 92 µg/mL (≈ 192 µM)

O=C(CNC(=O)c1ccc(Cl)s1)Nc1ccc(N2CCOCC2=O)cc1
IC50 (Coagulation factor X): 0.7 µM
IC50 (Prothrombin): > 10 µM
IC50 (Trypsin): > 10 µM

CC(C)C[C@H](NC(=O)c1ccc(Cl)s1)C(=O)Nc1ccc(N2CCOCC2=O)cc1
IC50 (Coagulation factor X): 0.13 µM
IC50 (Prothrombin): > 10 µM
IC50 (Trypsin): > 10 µM

CCC[C@@H](NC(=O)c1ccc(Cl)s1)C(=O)Nc1ccc(N2CCOCC2=O)cc1
IC50 (Coagulation factor X): 0.012 µM
IC50 (Prothrombin): > 10 µM
IC50 (Trypsin): > 10 µM

COC[C@@H](NC(=O)c1ccc(Cl)s1)C(=O)Nc1ccc(N2CCOCC2=O)c(Cl)c1
IC50 (Coagulation factor X): 0.013 µM
IC50 (Prothrombin): > 10 µM
IC50 (Trypsin): > 10 µM

COC[C@@H](NC(=O)c1ccc(Cl)s1)C(=O)Nc1ccc(N2CCOCC2=O)c(C(F)(F)F)c1
IC50 (Coagulation factor X): 0.014 µM

O=C(N[C@@H](C(=O)Nc1ccc(N2CCOCC2=O)cc1)c1ccccc1)c1ccc(Cl)s1
IC50 (Coagulation factor X): 0.029 µM
IC50 (Prothrombin): > 10 µM
IC50 (Trypsin): > 10 µM

CC(C)[C@@H](NC(=O)c1ccc(Cl)s1)C(=O)Nc1ccc(N2CCOCC2=O)cc1
IC50 (Coagulation factor X): 0.066 µM
IC50 (Prothrombin): > 10 µM
IC50 (Trypsin): > 10 µM
